Converted amounts (≈) assume the structure as drawn.
What was measured:
Assay type in all cases: functional
Pichia kudriavzevii [1] = assay: Antimicrobial activity against Candida krusei after 72 hrs by broth microdilution method
Procedure, shortened: (§1)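 MFC: after MIC reading, a sample from each well was plated on Sabouraud dextrose agar and incubated 72 h at 35 °C. MFC was taken as the minimum concentration killing >99% of the original inoculum. The MIC step was NCCLS broth microdilution in MOPS-buffered RPMI 1640 (pH 7.0), with 2 ×10⁴ cells/mL, overnight at 35 °C.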

Candida parapsilosis [2] = assay: Antimicrobial activity against Candida parapsilosis by broth microdilution method; details: Lodderomyces parapsilosis
Procedure, shortened: (§2)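 MIC by NCCLS broth microdilution. Medium was RPMI 1640 with L-glutamine, buffered with 0.165 M MOPS at pH 7.0. Twofold drug dilutions ran 0.008–200 mg/L. Inoculum was set spectrophotometrically to 10⁶ CFU/mL, then diluted in medium to 2 ×10⁴ cells/mL. Plates were incubated overnight at 35 °C in humid air, agitated, and read visually and at 450 nm.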

Candida albicans [3] = assay: Antimicrobial activity against Candida albicans ATCC 10231 after 72 hrs by broth microdilution method; details: ATCC 10231, 72 h; procedure, shortened: as §1
Candida parapsilosis [4] = assay: Antimicrobial activity against Candida parapsilosis after 72 hrs by broth microdilution method; details: Lodderomyces parapsilosis; procedure, shortened: as §1
Candida albicans [5] = assay: Antimicrobial activity against Candida albicans ATCC 10231 by broth microdilution method; procedure, shortened: as §2
Pichia kudriavzevii [6] = assay: Antimicrobial activity against Candida krusei by broth microdilution method; procedure, shortened: as §2
Nakaseomyces glabratus [7] = assay: Antimicrobial activity against Candida glabrata by broth microdilution method; procedure, shortened: as §2
Nakaseomyces glabratus [8] = assay: Antimicrobial activity against Candida glabrata after 72 hrs by broth microdilution method; procedure, shortened: as §1

Compound	MFC (Pichia kudriavzevii [1]) [µg/mL]	MIC (Candida parapsilosis [2]) [µg/mL]	MFC (Candida albicans [3]) [µg/mL]	MFC (Candida parapsilosis [4]) [µg/mL]	MIC (Candida albicans [5]) [µg/mL]	MIC (Pichia kudriavzevii [6]) [µg/mL]	MIC (Nakaseomyces glabratus [7]) [µg/mL]	MFC (Nakaseomyces glabratus [8]) [µg/mL]
CCOC(=O)NNc1[nH]c(-c2ccccc2)cc1C#N	6.25 (≈ 23.1 µM)	6.25 (≈ 23.1 µM)	3.12 (≈ 11.5 µM)	12.5 (≈ 46.2 µM)	3.12 (≈ 11.5 µM)	3.12 (≈ 11.5 µM)	3.12 (≈ 11.5 µM)	6.25 (≈ 23.1 µM)
CCOC(=O)c1cc(-c2ccc(OC)cc2)[nH]c1NNC(=O)CCOC	100 (≈ 277 µM)	25 (≈ 69.2 µM)	6.25 (≈ 17.3 µM)	100 (≈ 277 µM)	6.25 (≈ 17.3 µM)	50 (≈ 138 µM)	12.5 (≈ 34.6 µM)	100 (≈ 277 µM)
CCOC(=O)c1cc(-c2ccccc2)[nH]c1NNC(=O)Cc1ccc(OC)cc1	> 100	50 (≈ 127 µM)	> 100	> 100	> 100	50 (≈ 127 µM)	> 100	> 100
CCCC(=O)NNc1[nH]c(-c2ccc(OC)cc2)cc1C(=O)OCC	100 (≈ 290 µM)	12.5 (≈ 36.2 µM)	12.5 (≈ 36.2 µM)	> 100	12.5 (≈ 36.2 µM)	50 (≈ 145 µM)	> 100	> 100
COCCC(=O)NNc1[nH]c(-c2ccccc2)cc1C#N	12.5 (≈ 44 µM)	6.25 (≈ 22 µM)	6.25 (≈ 22 µM)	25 (≈ 87.9 µM)	6.25 (≈ 22 µM)	6.25 (≈ 22 µM)	3.25 (≈ 11.4 µM)	12.5 (≈ 44 µM)
COCC(=O)NNc1[nH]c(-c2ccc(OC)cc2)cc1C#N	12.5 (≈ 41.6 µM)	6.25 (≈ 20.8 µM)	6.25 (≈ 20.8 µM)	12.5 (≈ 41.6 µM)	6.25 (≈ 20.8 µM)	6.25 (≈ 20.8 µM)	25 (≈ 83.2 µM)	50 (≈ 166 µM)
CCOC(=O)NNc1[nH]c(-c2ccccc2)cc1C(=O)OC	25 (≈ 82.4 µM)	3.12 (≈ 10.3 µM)	6.25 (≈ 20.6 µM)	12.5 (≈ 41.2 µM)	3.12 (≈ 10.3 µM)	6.25 (≈ 20.6 µM)	3.12 (≈ 10.3 µM)	12.5 (≈ 41.2 µM)
COCCC(=O)NNc1[nH]c(-c2ccccc2)cc1C(=O)OC	25 (≈ 78.8 µM)	12.5 (≈ 39.4 µM)	12.5 (≈ 39.4 µM)	100 (≈ 315 µM)	6.25 (≈ 19.7 µM)	12.5 (≈ 39.4 µM)	6.25 (≈ 19.7 µM)	25 (≈ 78.8 µM)
CCOC(=O)c1cc(-c2ccccc2)[nH]c1NNC(C)=O	50 (≈ 174 µM)	50 (≈ 174 µM)	12.5 (≈ 43.5 µM)	100 (≈ 348 µM)	12.5 (≈ 43.5 µM)	50 (≈ 174 µM)	12.5 (≈ 43.5 µM)	> 100
CCOC(=O)NNc1[nH]c(-c2ccccc2)cc1C(=O)OCC	25 (≈ 78.8 µM)	6.25 (≈ 19.7 µM)	3.12 (≈ 9.83 µM)	12.5 (≈ 39.4 µM)	3.12 (≈ 9.83 µM)	12.5 (≈ 39.4 µM)	6.25 (≈ 19.7 µM)	12.5 (≈ 39.4 µM)
CCOC(=O)c1cc(-c2ccc(Cl)cc2)[nH]c1NNC(=O)C(C)C	> 100	> 100	> 100	> 100	> 100	> 100	> 100	> 100
CCOC(=O)c1cc(-c2ccccc2)[nH]c1NNC(=O)CCOC	50 (≈ 151 µM)	6.25 (≈ 18.9 µM)	6.25 (≈ 18.9 µM)	25 (≈ 75.4 µM)	3.12 (≈ 9.42 µM)	12.5 (≈ 37.7 µM)	6.25 (≈ 18.9 µM)	25 (≈ 75.4 µM)
COCCC(=O)NNc1[nH]c(-c2ccc(OC)cc2)cc1C(=O)OC	25 (≈ 72 µM)	6.25 (≈ 18 µM)	6.25 (≈ 18 µM)	12.5 (≈ 36 µM)	6.25 (≈ 18 µM)	6.25 (≈ 18 µM)	6.25 (≈ 18 µM)	25 (≈ 72 µM)
CCC(=O)NNc1[nH]c(-c2ccc(OC)cc2)cc1C(=O)OC	6.25 (≈ 19.7 µM)	3.12 (≈ 9.83 µM)	3.12 (≈ 9.83 µM)	12.5 (≈ 39.4 µM)	3.12 (≈ 9.83 µM)	6.25 (≈ 19.7 µM)	6.25 (≈ 19.7 µM)	12.5 (≈ 39.4 µM)
CCOC(=O)c1cc(-c2ccc(Cl)cc2)[nH]c1NNC(=O)Cc1ccc(OC)cc1	> 100	> 100	> 100	> 100	> 100	> 100	> 100	> 100
OC(Cn1cncn1)(Cn1cncn1)c1ccc(F)cc1F [FLUCONAZOLE]	50 (≈ 163 µM)	0.39 (≈ 1.27 µM)	> 100	> 100	0.78 (≈ 2.55 µM)	25 (≈ 81.6 µM)	12.5 (≈ 40.8 µM)	> 100
CCC(=O)NNc1[nH]c(-c2ccccc2)cc1C(=O)OC	25 (≈ 87 µM)	6.25 (≈ 21.8 µM)	6.25 (≈ 21.8 µM)	12.5 (≈ 43.5 µM)	3.12 (≈ 10.9 µM)	12.5 (≈ 43.5 µM)	6.25 (≈ 21.8 µM)	25 (≈ 87 µM)
CCOC(=O)NNc1[nH]c(-c2ccc(Cl)cc2)cc1C(=O)OCC	> 100	12.5 (≈ 35.5 µM)	> 100	12.5 (≈ 35.5 µM)	25 (≈ 71.1 µM)	50 (≈ 142 µM)	> 100	> 100

From ChEMBL document CHEMBL1138570, “2-Acylhydrazino-5-arylpyrrole derivatives: synthesis and antifungal activity evaluation” (Eur J Med Chem, 2009)
